Screens deposited in PubChem by Columbia University Molecular Screening Center.
The full list was thinned out, with hits kept by preference.
INS promoter act = TRM-6 insulin promoter activation | TRM-6 cells (human fetal islet line), insulin promoter eGFP reporter, imaging; plate-scaled: unstimulated 0, stimulated control 100 | activation, % at 2 µM | hit rate 0.81% among 130,000;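 active = activation at 2 µM above a set limit, confirmed on inspection of the cell images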;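 note: share of cells whose green reporter signal exceeds an intensity cutoff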
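Assay system: TRM-6 human fetal islet cells, insulin promoter–eGFP reporter; Also added: 0.75 µM tamoxifen as reporter inducer; Schedule: 15 h tamoxifen pre-treatment, 48 h compound treatment at 37 °C; Signal: fixed-cell fluorescence microscopy, eGFP plus Hoechst; Read-out: percent activation from GFP-positive cell fraction; Control set: stimulated and unstimulated wells.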
* hit, by the source's call.

SMILES	INS promoter act
C/C(=N\Nc1nc(Cl)c(Cl)cc1Cl)c1ccc(S(=O)(=O)NCc2ccco2)cc1	6.5
O=c1cc(CNc2cc(Cl)ccc2Cl)nc2sccn12	0.0
COc1ccccc1NS(=O)(=O)c1cc([N+](=O)[O-])ccc1N/N=C/c1c(C)[nH]c2ccccc12	260.0*
O=C(NCc1ccco1)c1cnn2c(C(F)F)cc(-c3ccccc3)nc12	-9.6
O=C(CCSc1nc(-c2ccco2)cc(C(F)(F)F)n1)N1CCCc2ccccc21	-90.9
CCN(CC)C(=O)Cn1cc(C(=O)C(=O)N2CCCc3ccccc32)c2ccccc21	153.8
CCN(C(=S)NC(=O)c1ccccc1Br)C1CCCCC1	-8.3
CCOC(=O)NC(c1ccccc1)C1CCCCC1=O (stereo not drawn)	-8.3
CC1(C)Cc2cccc(OCC(=O)Nc3cccnc3Cl)c2O1	-2.9
CC(=O)Nc1ccc(S(=O)(=O)NCc2csc(-c3cccnc3)n2)cc1	-43.0
CC1CCCN(CCCOc2ccc([N+](=O)[O-])cc2)C1 (stereo not drawn)	7.7
N#Cc1cccc(NC(=O)CSc2ccc3c4c(cccc24)C(=O)c2ccccc2-3)c1	233.3*
C(#Cc1ccccc1)C[N+]1(CC#Cc2ccccc2)CCCC1	-5.3
O=C(Nc1ccsc1C(=O)N1CCCCCC1)c1ccccc1	-6.5
Cc1ccccc1Oc1cc(-n2ncc(Cl)c(Cl)c2=O)ncn1	270.4*
Cn1c(SCCOc2ccccc2Cl)nnc1-c1ccncc1	538.5*
Cc1csc(NC(=O)CS(=O)(=O)c2ccccc2)n1	-70.6
CC1=C(CC/C(C)=N/NC(N)=S)C(C)(C)CCC1	176.2
Cc1c(=O)n(OCc2ccccc2)c2ccccc2[n+]1[O-]	355.8
Cc1ccc(CS(=O)(=O)CCC(=O)NCCC2=CCCCC2)cc1	0.0
CCOC(=O)c1nn(-c2ccccc2)c2nc(-c3ccc(OC)cc3)c(C#N)c(=O)n12	6.7
Cc1nnc(-c2cnn(-c3ccccc3)c2N)n1Cc1ccncc1	3.2
NC(=O)[C@@H]1CCCNc2c(I)cc([N+](=O)[O-])cc2C(=O)N[C@@H](Cc2ccccc2)C(=O)N[C@@H](Cc2cnc[nH]2)C(=O)N1	285.0*
O=C(Nc1ccc(Cl)cn1)c1ccc(-c2cc(Cl)ccc2Cl)o1	3.3
COc1ccc(-n2c(C(C)n3nc(C)c([N+](=O)[O-])c3C)n[nH]c2=S)cc1 (stereo not drawn)	515.4*
SMILES	INS promoter act
Nc1c(C(=O)Nc2ccc(S(=O)(=O)N3CCCC3)cc2)sc2nc3cc4c(cc3cc12)CCC4	181.8
CCn1c(SCC(=O)NCc2ccccc2)nnc1-c1cccnc1	0.0
Cc1cc(C)c(C)c(C(=O)CSc2nnc(C)c(=O)[nH]2)c1C	-2.9
CCOC(=O)N1CCN(C(=O)CN(c2ccc3c(c2)OCO3)S(C)(=O)=O)CC1	-79.0
COc1ccc(N(C(=O)c2ccco2)S(=O)(=O)c2cccs2)cc1	164.7
Cc1cc(C)c(S(C)(=O)=O)c(N(C)NC(=O)c2c(F)cccc2F)n1	0.0
CCCn1nnnc1SCC(=O)N(C(C)C)C(C)C	-6.1
O=C(c1cccc(C(F)(F)F)c1)C1CCCN(Cc2cccn2-c2ccccn2)C1 (stereo not drawn)	8.7
O=C(NN1C(=O)c2ccccc2C1=O)c1ccccc1[N+](=O)[O-]	5.9
ClCC1NCC(c2ccccc2Cl)c2c1[nH]c1ccccc21 (stereo not drawn)	585.7*
CCCN1C(=O)/C(=C\C=C2/Sc3ccccc3N2CC)SC1=S	387.8*
COc1cc(/C=N/NC(=O)c2ccncc2)ccc1OC(=O)c1ccc([N+](=O)[O-])cc1	-100.0
CC(Cl)C(=O)Nc1ccccc1C#N (stereo not drawn)	-3.3
O=C(c1ccco1)N1CCN(C(c2coc3ccc(Cl)cc3c2=O)c2nnnn2C2CCCC2)CC1 (stereo not drawn)	0.0
N#Cc1cccc(NC(=O)CSc2ccccc2)c1	-9.1
Cc1cc(NCCO)c2ccccc2n1	-5.4
O=C(Nc1c2c(nc3ccccc13)CCCC2)c1cccc([N+](=O)[O-])c1	380.0*
Cc1c(OCc2ccc([N+](=O)[O-])cc2)ccc2c3c(c(=O)oc12)CCC3	193.8
CC(C)CN(CC(C)C)C(=O)Nc1ccccc1F	177.8
Oc1c(Cl)cc(Cl)c2cccnc12	9.1
O=C(Nc1nccs1)c1cccc(S(=O)(=O)N2CCCCC2)c1	182.4
N#CCC(=N)N1CCN(c2ccccc2Cl)CC1	176.7*
CCN(C(=O)c1ccc(C)c(Br)c1)c1ccccc1	-66.7
COc1ccc(-c2sc(NC(C)=O)nc2-c2ccccc2)cc1	-7.9
COCCn1c(SCC(=O)Nc2ccc(Cl)cn2)nnc1-c1ccncc1	-7.1
COc1cccc(CSc2nnc(-c3ccc(F)cc3)o2)c1	6.1
COc1cc(/C=C2\S/C(=N/S(=O)(=O)c3ccc(C)cc3)NC2=O)c([N+](=O)[O-])cc1OC	453.3*
Cc1ccc(-c2noc(CN(C(=O)c3cccs3)C(C)C)n2)cc1	8.6
CC(=O)c1c(C)[nH]c(C(=O)OCc2ccccc2F)c1C	-9.1
Cc1c(OCc2ccccc2)c(=O)ccn1Cc1ccc(F)cc1	2.4
